Bioassay records deposited in PubChem by The Scripps Research Institute Molecular Screening Center.
NPY1 pot ag = human NPY-Y1 potentiation or agonism, primary screen. actives 0.37% (n = 220,000). NPY-Y1 expressing cells, potentiator/agonist activation. activation, % at 3.6 µM. P25929. AID 1304; in the data active means activation above about 33%, passing the limit was not always enough;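 further: cells stimulated with NPY at EC10 then isoproterenol at EC100; 0% = low agonist plus stimulus and 100% = saturating agonist plus stimulus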
NPY-Y1 antag = antagonists of human neuropeptide Y receptor Y1; HEK293-CNG Y1 cells, membrane potential fluorescence; NPY at EC95, then isoproterenol; inhibition, % at 3.6 µM; actives 1% (n = 200,000);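 active means inhibition above the campaign mean inhibition of all tested compounds plus 3 SD, cut at about 20% in these data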;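 further: 0% = DMSO wells given NPY plus isoproterenol and 100% = isoproterenol alone without NPY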
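Material: HEK293 cells with Y1 receptor plus CNG channel; times: compound incubation 1 h at room temperature, readout 45 min post-stimulation; signal: fluorescence, membrane potential probe; read-out basis: fluorescence ratio normalized to % inhibition between controls; benchmarks: full-block control isoproterenol-only wells, zero-block control NPY plus isoproterenol wells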
NPY-Y2 antag = NPY-Y2 (human) receptor antagonism; P49146; NPY-Y2 expressing cells, antagonist mode; inhibition, % at 2.7 µM; actives 0.99% (n = 140,000); AID 793; in the data active means inhibition above about 17%;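 further: 0% = vehicle with agonist challenge and 100% = reference antagonist with challenge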
Target sequence (P49146 whole entry, looked up): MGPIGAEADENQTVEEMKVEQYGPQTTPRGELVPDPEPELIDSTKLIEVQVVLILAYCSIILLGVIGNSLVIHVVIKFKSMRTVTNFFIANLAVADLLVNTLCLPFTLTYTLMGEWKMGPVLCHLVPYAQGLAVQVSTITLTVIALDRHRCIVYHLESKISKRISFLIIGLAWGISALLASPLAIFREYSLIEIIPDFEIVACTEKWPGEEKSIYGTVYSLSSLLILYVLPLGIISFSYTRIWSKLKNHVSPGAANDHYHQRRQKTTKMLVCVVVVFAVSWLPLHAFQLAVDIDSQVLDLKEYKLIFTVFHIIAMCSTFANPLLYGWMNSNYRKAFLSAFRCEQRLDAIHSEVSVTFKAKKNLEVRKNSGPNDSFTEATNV
NPY2 pot ag = potentiates or activates human NPY-Y2 receptor | cells expressing NPY-Y2, potentiator/agonist read-out | AID 1359 | P49146 | activation, % at 3.6 µM | actives 0.45% (n = 220,000); in the data active means activation above about 27%;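 further: cells stimulated with NPY near EC25 plus isoproterenol at EC100; 0% = vehicle plus submaximal agonist and 100% = vehicle plus saturating agonist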
NPY-Y1 antag ct = antagonizes human NPY-Y1, counter-screen to NPY-Y2 antagonists; actives 19% (n = 710); inhibition, % at 3.6 µM; cell-based NPY-Y1 antagonism counterscreen; shares compounds with NPY-Y2 antag; AID 1256; in the data active means inhibition above about 20%;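 further: cells challenged with NPY then isoproterenol with cAMP sensed through a CNG channel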
NPY2 antag conf = human NPY-Y2 antagonism, confirmation; inhibition, % at 2.8 µM; actives 32% (n = 710); AID 1257; shares compounds with NPY-Y2 antag; HEK293 NPY-Y2 CNG channel, membrane potential fluorescence;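 active means mean inhibition of triplicate wells above the hit cutoff set in the primary screen, cut at about 17% in these data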;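 further: 0% = DMSO with NPY challenge and 100% = BIIE0246 high control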
The depositor's hits bear a star; . = not tested or not shown; ! = not confirmed by another sample. Rows were chosen to be rich in hits. Some 1.9% of all compounds tested hit in one or more screens of this group.

SMILES	NPY1 pot ag	NPY-Y1 antag	NPY-Y2 antag	NPY2 pot ag	NPY-Y1 antag ct	NPY2 antag conf
Cc1ccc(S(=O)(=O)NC2c3cccc4cccc(c34)C2Sc2nncn2C)cc1 (centres undefined)	7	4	21*	1	1	-1
Cc1ccccc1OCC(O)Cn1c(=N)n(CCN2CCOCC2)c2ccccc21 (centres undefined)	-16	30*!	28*	-2	10	7
CCc1nc(N(CC)CC)c2oc3ccccc3c2n1	-15	14	19*	-9	9	6
CCOc1ccc2[nH]c(=O)c(C(c3nnnn3Cc3ccco3)N3CCCC(C)C3)cc2c1 (centres undefined)	-15	12	18*	8	5	4
Cc1nc(CNC(=O)CC2C(=O)NCCN2Cc2ccoc2)nc2c1CCCC2 (centres undefined)	-6	.	.	-18	.	.
C/C=C(\C)C(=O)OC1c2c(ccc3ccc(=O)oc23)OC(C)(C)C1OC(C)=O (centres undefined)	-17	4	10	-2	.	.
COc1ccc(N2C(=O)/C(=C\c3ccco3)N=C2SCC(=O)N(C(C)C)C(C)C)cc1Cl	-12	6	18*	-2	8	10
CC(C)N=c1c([N+](=O)[O-])nn(C)n1O	23	5	.	6	.	.
COC(=O)CNC(c1ccccc1)c1cc(C)ccc1NS(=O)(=O)c1ccc(C)cc1 (centres undefined)	-12	6	8	1	.	.
CCc1cc(SC#N)ccc1N	3	-1	.	5	.	.
CCOC(=O)Nc1nnc(-c2ccc(OC)cc2)s1	-11	7	3	8	.	.
COc1ccc(C2=NN(C(=O)CSc3nc4ccccc4s3)C(c3ccc(OC)cc3)C2)cc1 (centres undefined)	-23	0	4	1	.	.
CCc1nc2ccccc2c(C(=O)OCc2nnc(-c3ccccc3)o2)c1C	-57	13	18*	-20	26*	25*
Cc1cc(C(=O)NN)c(Cl)cc1Cl	-17	.	.	-14	.	.
CCOc1ccc(N(CC(=O)NC2CCCC(C)C2C)S(=O)(=O)c2c(C)noc2C)cc1 (centres undefined)	-7	7	20*	14	4	6
CCCC[C@@H]1C[C@H]1[C@@H](NC(=O)c1ccco1)c1ccc(Cl)cc1	-25	9	2	2	.	.
COc1ccccc1CC(=O)NCc1ccc2c(c1)OCO2	-31	8	5	-4	.	.
Cc1cc(OCC(=O)O/N=C(\N)c2ccccc2)ccc1Cl	-10	10	19*	-4	7	10
CC1(C)Oc2ccccc2OC1(O)c1ccc2ccccc2n1 (centres undefined)	0	-2	0	7	.	.
COc1ccc(Nc2cc(C)c3ccccc3n2)cc1	21	0	.	18	.	.
O=C(Nc1ccccn1)c1cccs1	-4	-2	2	13	.	.
COc1ccc(-c2nnc(SCc3nnc(-c4ccc(Cl)cc4)o3)n2-c2ccccc2)cc1	-2	6	23*	-5	18	14
Cc1ccc2c(c1)NC(=O)C(CC(=O)NC1CCCCC1C)O2 (centres undefined)	2	-2	1	3	.	.
COc1ccc(-c2cc(C(F)(F)F)nc(NCc3ccco3)n2)cc1OC	-3	9	18*	-17	15	13
C=CCN(CC(=O)Nc1c(C)cccc1CC)C(=O)SCCC	-15	20	10	-14	.	.
SMILES	NPY1 pot ag	NPY-Y1 antag	NPY-Y2 antag	NPY2 pot ag	NPY-Y1 antag ct	NPY2 antag conf
Clc1ccc(-c2cc(CSc3cccc(Cl)c3)on2)cc1	-67	20	17*	-32	10	16
Cc1ccc(/C=C/C(=O)N2CCc3ccccc3C2)cc1	-11	17	24*	-20	12	13
CSc1nsc(SCC(=O)Nc2nc3ccc(C)cc3s2)n1	-4	10	9	-16	.	.
Cc1nn(Cc2ccccc2)c(Cl)c1C(=O)OCc1nnc(-c2ccc(Cl)cc2)o1	-53	8	19*	-4	11	7
Cc1cc(C)nc(N/N=C/C2=C(N3CCOCC3)C(=C/c3ccccc3)/CC2)n1	0	17	76*	6	56*	72*
Brc1cccc(-c2nnc(-c3ccccc3)o2)c1	-28	20	18*	-3	14	13
Cc1ccc(-c2c(C(=O)N(C)Cc3ccccc3)oc(=O)c3ccccc23)cc1	-29	35*	34*	-20	.	.
C/C(=C\C(=O)c1ccc(Br)cc1)NCc1ccc(C)cc1	3	11	21*	-4	8	10
O=C(Nc1cccc(N=Cc2cc(Br)cc(Br)c2O)c1)c1ccco1	-14	-1	17*	-8	17	25*
COCCOC(=O)c1[nH]c2c(c1C)C(=O)CC(c1ccco1)C2 (centres undefined)	3	9	32*	9	-3	5
CCn1c(=O)c(C(=O)CN(C)Cc2cccc(OC)c2OC)c(N)n(Cc2ccccc2)c1=O	-12	8	4	-5	.	.
CN(c1ccc(C(=O)Nc2ccc(CC#N)cc2)cc1)S(C)(=O)=O	0	0	.	4	.	.
CCCC(C)NC(=O)COc1ccc(S(=O)(=O)N2CCCC2)cc1 (centres undefined)	-12	3	.	-9	.	.
O=C(Nc1cc(Cl)cc(Cl)c1)C(c1ccccc1)N1CCCCC1 (centres undefined)	-32	30*	20*	-3	.	.
COc1ccc(-c2noc(-c3ccccc3-c3ccccc3)n2)cc1OC	-61	12	18*	-25	6	15
O=C(CCC(=O)Nc1ccc(Cl)cc1Cl)N/N=C/c1ccc([N+](=O)[O-])o1	10	1	.	-2	.	.
O=C(NCCCN1CCN(c2ccccc2F)CC1)C1CCN(S(=O)(=O)N2CCOCC2)CC1	5	-1	2	4	.	.
CC(C)(C)OC(=O)N1CCC[C@H]1C(=O)NCc1ccc(Cl)cc1Cl	7	4	.	8	.	.
Cc1ccc(S(=O)(=O)C(c2ccccc2)c2c(C)noc2C)cc1 (centres undefined)	-7	2	17*	-12	3	57*
COc1ccc(S(N)(=O)=O)cc1C(=O)NCCCN1CCN(c2ccc(C)cc2)CC1	25	-4	0	-20	.	.
Cc1cc(Cl)c(OCCCNCc2ccccc2)c(Br)c1	-50	14	18*	-14	17	23*
CCCOc1ccc2ccccc2c1/C=N/n1c(C)nnc1-n1nc(C)cc1C	-17	29*	26*	0	.	.
O=C1c2ccccc2C(=O)c2c(NCCCN(CCO)CCO)cccc21	53*	-13	.	39*	.	.
Cc1ccccc1/C=c1\s/c(=C\C(=O)C(C)(C)C)[nH]c1=O	-7	22*	24*	-21	.	.
Fc1ccccc1Cc1noc(CN2CCC(OCc3cccnc3)CC2)n1	8	3	.	12	.	.
O=C(Nc1ccccc1N1CCCCC1)c1ccccc1F	-12	9	5	2	.	.
O=c1[nH][nH]cc1C=NCc1cccc(C(F)(F)F)c1	10	2	.	-4	.	.
COc1ccc(CNC(=O)C2CCCN(Cc3nc(-c4cccc(C)c4)oc3C)C2)cc1 (centres undefined)	-22	3	.	-23	.	.
O=C(Nc1nc2ccccc2s1)c1cc(-c2ccco2)nc2ccccc12	-111	7	37*	-116	64*	88*
